Source: PubChem BioAssay (several laboratories)
ALR H2O2 inh – human ALR oxidase inhibition via reduced H2O2 | P55789 | purified ALR, DTT oxidation, H2O2 HRP-luminol luminescence | inhibition, % (no concentration beside the values) | 290,000 compounds, 3.8% hits;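 active means mean replicate inhibition above about 79%, with every replicate also reaching it, limit read from the data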
Target sequence (P55789 whole entry, looked up): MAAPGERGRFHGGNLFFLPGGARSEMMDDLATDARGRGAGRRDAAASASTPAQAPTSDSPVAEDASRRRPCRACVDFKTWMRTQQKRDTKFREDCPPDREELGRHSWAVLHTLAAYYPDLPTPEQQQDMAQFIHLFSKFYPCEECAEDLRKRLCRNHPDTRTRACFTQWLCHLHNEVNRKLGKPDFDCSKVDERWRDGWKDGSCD
FAS TE block – FAS thioesterase (human) inhibition; inhibition, % at 15 µM; recombinant FAS-TE, OMFH fluorogenic substrate, fluorescence endpoint; 360,000 compounds, 0.67% hits; AID 602261;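 active means compounds whose normalised, plate-corrected inhibition of enzyme fluorescence in the single-dose primary screen is 50% or more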
Rtt109 Vps75 – blocks Candida albicans Rtt109/Vps75 acetyltransferase activity. AID 540336. purified Rtt109/Vps75, ThioGlo CoA-SH fluorescence, 4 h. 330,000 compounds, 0.16% hits. Q5AAJ8. inhibition, % at 34.9 µM;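 active means inhibition of at least 50% in every replicate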
UCH37 DUB inh – blocks the human deubiquitinase UCH37; purified proteasome/UCH37, Ub-AMC cleavage fluorescence; inhibition, % (concentration not given with the values); 330,000 compounds, 0.33% hits; AID 588478;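 active means mean inhibition over replicate wells above about 20%, limit read from the data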
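Test system – human UCH37 enzyme supplied as purified proteasome complex · Incubation – 30 min preincubation with enzyme, 25 min cleavage at room temperature · Detection – AMC fluorescence from Ub-AMC cleavage, excitation 355 nm, emission 460 nm · Benchmarks – no-proteasome wells (full inhibition) and compound-free wells (no inhibition)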
HDAC3 inhib – human HDAC3 inhibition; 320,000 compounds, 0.15% hits; recombinant HDAC3, fluorogenic peptide/trypsin coupled, fluorescence; O15379; AID 2718; inhibition, % at 8.3 µM; in the data active means inhibition above about 26%, passing the limit was not always enough
Target sequence (O15379 whole entry, looked up): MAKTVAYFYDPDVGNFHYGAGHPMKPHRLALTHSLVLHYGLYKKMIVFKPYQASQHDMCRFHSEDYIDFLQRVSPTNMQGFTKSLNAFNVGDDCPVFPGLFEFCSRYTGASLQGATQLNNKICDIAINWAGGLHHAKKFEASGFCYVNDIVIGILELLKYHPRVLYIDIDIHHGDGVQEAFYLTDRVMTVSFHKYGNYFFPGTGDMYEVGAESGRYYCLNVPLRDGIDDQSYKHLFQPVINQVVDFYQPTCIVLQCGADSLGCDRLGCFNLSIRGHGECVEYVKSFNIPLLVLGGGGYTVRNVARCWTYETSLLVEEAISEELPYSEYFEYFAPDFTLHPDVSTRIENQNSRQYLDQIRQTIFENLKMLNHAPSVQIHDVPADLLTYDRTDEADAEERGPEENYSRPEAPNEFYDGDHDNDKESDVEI
PfM18AAP inh – PfM18AAP enzyme inhibition; recombinant PfM18AAP, H-Glu-NHMec fluorogenic cleavage; inhibition, % at 7.35 µM; 290,000 compounds, 1.2% hits; AID 1822;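 active means inhibition above the campaign mean inhibition over all tested compounds plus 3 SD, cut at about 28% in these data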
FAS-TE conf – FAS thioesterase (human) inhibition, confirmation; recombinant FAS-TE, OMFH fluorogenic substrate, fluorescence; AID 624325; inhibition, % at 15 µM; 2,300 compounds, 45% hits; shares compounds with FAS TE block;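 active means compounds inhibiting the enzyme by at least 50% at 15 µM in any one of the replicates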
Hits are given with their value; – = inactive; ? = inconclusive; · = no result given. Hits are enriched below; roughly 4.6% of the tested compounds scored in any of these assays.

SMILES	ALR H2O2 inh	FAS TE block	Rtt109 Vps75	UCH37 DUB inh	HDAC3 inhib	PfM18AAP inh	FAS-TE conf
Cc1ccc(NC(=O)CN(C)Cc2cccs2)cc1Cl	–	–	–	–	–	–	·
COCCCNC(=O)CC1C[C@H](C(=O)N2CCOCC2)[C@@]2(CCC3CCCC3)c3[nH]c4ccc(OC)cc4c3CCN2C1=O (stereo partly specified)	·	52.7	–	–	·	·	64.1
Cn1c(SCC(=O)NN=Cc2ccc(O)c(O)c2)nc2ccccc21	·	·	·	–	·	·	·
Cc1ccc(S(=O)(=O)N2[C@H](C(C)C)[C@H]3[C@H]4C(=O)N(c5ccccc5)C(=O)[C@H]4CC(=O)[C@H]3[C@@H]2c2ccccc2)cc1	·	68	·	·	·	·	–
CC(=NNC(=O)Cc1cccn1C)c1ccco1	·	·	·	–	·	·	·
COc1ccc2[nH]c3c(c2c1)CCN1C(=O)C(CC(=O)NCCc2ccccn2)C[C@H](C(=O)N2CCOCC2)[C@@]31CCC1CCCC1 (stereo partly specified)	·	61.4	–	–	·	·	45.6
CC(C)CC1NC(=O)c2cc3ccccc3cc2-n2c1nc1cc(Cl)ccc1c2=O (stereo unspecified)	·	82	·	·	·	·	–
O[C@H]1C[C@H](c2ccc(Cl)cc2)N(CC2CCCCC2)C[C@@H]1n1cc(C2CC2)nn1	·	58.7	·	·	·	·	55.9
Cc1ccc(NC(=O)C(OC(=O)c2ccc(C=O)cc2)c2ccccc2)cc1Cl (stereo unspecified)	–	50	–	–	?	–	–
Cc1ccc2c(=O)n3c(nc2c1)C(Cc1ccccc1)NC(=O)c1cc2ccccc2cc1-3 (stereo unspecified)	·	76	·	·	·	·	–
O=C(O)c1cc(NN=C2CC(c3ccccc3)Oc3ccccc32)ccc1Cl (stereo unspecified)	·	·	·	–	·	·	·
CCCCCCCCCCCCN1[C@@H](CC(=O)O)c2cc(F)ccc2S1(=O)=O	98	59	–	–	–	·	75
O=C(NN=Cc1ccccc1C(=O)O)c1cc(-c2ccc3c4c(cccc24)CC3)n[nH]1	·	·	·	–	·	·	·
Cc1ccc(-c2ccc(/C=N/NC(N)=S)o2)cc1	–	–	–	·	–	–	·
COc1ccc2nc(N3CCCCC3)c(/C=C3\SC(=S)NC3=O)cc2c1	–	62	–	–	–	–	–
Cc1occc1C(=O)NN=C/C=C\c1ccccc1[N+](=O)[O-]	·	·	·	–	·	·	·
CC(C)c1ccc(C=Nn2nnnc2Nc2ccccc2)cc1	·	·	·	–	·	·	·
S=c1[nH]nc(-c2ccccn2)n1N=Cc1cccs1	·	·	·	–	·	·	·
O=C(CCC(=O)Nc1cccc(Cl)c1)N/N=C/c1cc([N+](=O)[O-])ccc1O	–	65	–	·	–	–	83
C=CCc1cccc(C=NNC(=O)C[n+]2ccccc2)c1O	·	·	·	–	·	·	·
O=C(Nc1ccc(OC(F)(F)F)cc1)c1cccc(-n2cnnn2)c1	·	56	–	–	·	·	–
COc1ccc(-n2c(CNC(=O)COc3ccc(Cl)cc3Cl)n[nH]c2=S)cc1	–	–	–	–	–	–	·
O=c1[nH]c(=S)[nH]c2scc(-c3ccc(Br)cc3)c12	–	–	–	–	–	·	·
CCOC(=O)C(=O)Nc1cc([N+](=O)[O-])ccc1C	–	–	–	–	–	–	·
S=c1[nH]nc(-c2ccc(Cl)cc2Cl)n1-c1ccc2c(c1)OCCO2	–	–	·	–	·	–	·
SMILES	ALR H2O2 inh	FAS TE block	Rtt109 Vps75	UCH37 DUB inh	HDAC3 inhib	PfM18AAP inh	FAS-TE conf
CCCCN(CCCNC(=O)c1c(C)cc(=O)oc1C)c1ccccc1	99	51	–	–	–	–	–
COc1ccc([N+](=O)[O-])cc1NC(=O)N(C)Cc1ccco1	–	51	–	–	·	–	42
CC(C)(C)c1ccc(C(=O)NCC(=O)OCc2ccc([N+](=O)[O-])cc2)cc1	–	71.3	–	–	–	–	83.2
C=CCOc1ccc(C(CC)=NO)cc1OC	·	·	·	–	·	·	·
O=C(CSc1nc2ccccc2c(=O)n1-c1ccc(F)c(Cl)c1)Nc1cccc(S(=O)(=O)N2CCOCC2)c1	98	78	–	–	–	–	–
Cc1ccccc1NC(=S)NN=CC(C)c1ccccc1 (stereo unspecified)	·	·	·	–	·	·	·
O=C(CSc1nc2ccccc2c(=O)n1-c1ccc(F)cc1)Nc1ccc(Cl)c(S(=O)(=O)N2CCOCC2)c1	–	78	–	–	–	–	–
COc1ccccc1C(=O)Nc1ccc(S(=O)(=O)N2CCc3ccccc32)cc1	–	51	–	–	–	–	–
O=C(c1ccccc1)c1nc2ccccc2n(CCCn2c(=O)c(C(=O)c3ccccc3)nc3ccccc32)c1=O	–	60	–	–	–	–	–
CC[C@@H](C)[C@H](NC(=O)OC(C)(C)C)c1nnc(S(=O)(=O)Cc2cc(C)ccc2C)o1	–	73	133	–	–	–	79
O=C(C[C@H]1C[C@H](C(=O)N2CCOCC2)[C@@]2(CCC3CCCC3)c3[nH]c4cc(-c5ccco5)ccc4c3CCN2C1=O)NCCN1CCOCC1	·	69	–	–	·	·	80
N#Cc1cc(-c2ccccc2)nc(Oc2ccc(Cl)cc2)n1	–	65	–	–	–	–	53
COc1cc2c(-c3ccc4[nH]ccc4c3)c(-c3ccc(C#N)cc3)oc(=O)c2cc1OC	–	55	–	–	–	·	–
O=C(Cn1c(=O)c2sccc2n(Cc2ccc([N+](=O)[O-])cc2)c1=O)NCCc1ccccc1	–	74.9	–	–	–	–	75.8
O=[N+]([O-])c1ccc(-c2ccc(C=NNc3nc(N4CCCC4)nc(N4CCCC4)n3)o2)cc1	·	·	·	–	·	·	·
O=S(=O)(Nc1ccc(S(=O)(=O)Nc2ccccc2)cc1)c1ccccc1	·	–	–	–	–	–	·
Cn1c(=O)c2c(nc(NN=Cc3ccc(OC(=O)c4ccco4)cc3)n2Cc2ccccc2)n(C)c1=O	·	·	·	–	·	·	·
Cc1ccc2c(c1)C1CN(C)CCC1N2S(=O)(=O)c1ccc(C#N)cc1 (stereo unspecified)	·	–	–	–	·	·	·
N#Cc1cc(Oc2ccc(Cl)cc2)c(N2CCOCC2)cc1C#N	–	67	–	–	–	–	30
CN(C)CCCNC(=O)C[C@H]1C[C@H](C(=O)N2CCOCC2)[C@@]2(CCC3CCCC3)c3[nH]c4cc(-c5ccco5)ccc4c3CCN2C1=O	·	70	–	–	·	·	78
CC(=O)Nc1ccc(OCC(O)CN2CCN(c3ccc(Cl)cc3)CC2)cc1 (stereo unspecified)	–	–	·	–	–	–	·
Cc1ccc(-c2nc(CS(=O)(=O)CC(=O)N3CCN(C)CC3)c(C)o2)cc1	–	–	–	–	–	–	·
CCOC(=O)NN=Cc1ccc(Oc2ccccc2)cc1	·	·	·	–	·	·	·
